Measured values gathered from unrelated publications.
Each line is one published result; the experiments were not run side by side.

With `CCc1cc(C(=O)NC)c2nccc(N3CCc4c(cc(Cn5ccnc5)cc4-c4cn(C)nc4C(F)(F)F)C3=O)c2c1` the C0 was 2600 ng/mL (male Sprague-Dawley rat, plasma; intravenous, 3 mg/kg).
`COC(=O)[C@H](N)CSSC[C@@H](N)C(=O)OC` has a half-life of 15.1 min (chemical stability; dog, plasma).
The C0 of `Oc1c(Br)cc(Cl)c2cccnc12` is reported as 2400 ng/mL (Sprague-Dawley rat, plasma; intravenous, 2 mg/kg).
With `CCOC(=O)C1=C(C)N/C(=C/c2cc(C)n(-c3ccc(SC)cc3)c2C)C1=O` the half-life was 26 min (metabolic stability; mouse, liver microsomes; 1 µM).
With `CCc1cc(-c2noc(-c3cc(OC)nc(C4CCCC4)c3)n2)cc(C)c1OC[C@@H](O)CO` the concentration was 41.1 ng/mL (Wistar rat, plasma; oral, 1 mg/kg, 6 h, single dose).
`CCOC(=O)C1=C(C)N/C(=C/c2cc(C)n(-c3ccc(OC)cc3)c2C)C1=O` gave a half-life of 32 min (metabolic stability; mouse, liver microsomes; 1 µM).
With `Cc1noc(C)c1Cn1cc(N2C(=O)CN(Cc3cccc(O)c3)C2=O)cn1` the concentration was 11.4 ng/mL (male Sprague-Dawley rat, plasma; oral, 100 mg/kg, 12 h).
`COc1ccc2c(=O)n(C)c(-c3ccccc3)nc2c1` gave a concentration of 15.3 ng/g (male Sprague-Dawley rat, lung; oral, 30 mg/kg, 15 min, single dose).
With `CC1=C(C(=O)OCc2ccccc2)C(=O)/C(=C\c2cc(C)n(-c3ccccc3C(F)(F)F)c2C)N1` the half-life was 3.1 min (metabolic stability; mouse, liver microsomes; 1 µM).
With `COc1cccc(-c2n[nH]c(SCc3ccccn3)n2)c1OC` the concentration was 1160 ng/mL (male Sprague-Dawley rat, plasma; oral, 10 mg/kg, 2 h, single dose).
With `Cc1noc(C)c1Cn1cc(N2C(=O)N(Cc3cccc(O)c3)C(C)(C)C2=O)cn1` the concentration was 2.9 ng/mL (male Sprague-Dawley rat, plasma; oral, 100 mg/kg, 4 h, single dose).
`COc1cc2c3c(n(CCCN4CCOCC4)c(=O)c2cc1OC)-c1cc2c(cc1C3=O)OCO2` has a half-life of 252 min (female Fischer 344 rat, plasma; intravenous, 12 mg/m², single dose).
The concentration of `CCOC(=O)[C@@]12C[C@@H]1[C@@H](n1ccc3c(NC)nc(C#Cc4ccc(Cl)s4)nc31)[C@H](O)[C@@H]2O` is reported as 3.68 ng/mL (male Sprague-Dawley rat, plasma; oral, 3 mg/kg, 8 h).
